From ChEMBL document CHEMBL3997800, “Discovery of Multitarget Agents Active as Broad-Spectrum Antivirals and Correctors of Cystic Fibrosis Transmembrane Conductance Regulator for Associated Pulmonary Diseases” (J Med Chem, 2017) come the findings set out here.

Data set [1] has as its system Enterovirus A71. The data set can be described thus: Antiviral activity against Enterovirus 71 TW/70902/08 clinical isolates incubated for 2 to 3 days. It counts as functional. To be noted: Enterovirus A.
A further data set concerns Poliovirus 1. The data set can be described thus: Antiviral activity against Poliovirus 1 after 2 to 3 days by cell based MTS assay. It is filed as functional. To be noted: Enterovirus C. In a few lines: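 Vero cells seeded at 20 000/well in MEM with 2% FCS. Three 8-step 1:5 dilution series from 100 μM, then virus, then cells; 2–3 days until maximal CPE. Read-out: 5% MTS for 1.5 h at 37°C, absorbance at 498 nm, expressed as % of untreated controls. EC50 taken as the median of 3 dose-response curves.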
In general terms: Tetrazolium dyes change colour on reduction, which living cells bring about.

Data set [2] relates to Enterovirus A71. The data set can be described thus: Antiviral activity against Enterovirus 71 H08300 461#812 clinical isolates incubated for 2 to 3 days. It counts as functional. Particulars: Enterovirus A.
Data set [3] in a line: Inhibition of full length recombinant His6-tagged PI4K3beta (unknown origin) expressed in Sf9 insect cells using PI : PS as substrate in presence of [gamma-33P]-ATP by scintillation counting method. Set-up: species or system Homo sapiens. To be noted: read-out: IC50.
Data set [4] can be described thus: Selectivity index, ratio of CC50 for human RD cells to EC50 for Enterovirus 71. It is filed as toxicity. To be noted: read-out: Ratio CC50/EC50. In a few lines: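 SI is CC50/EC50. CC50 is from the MTS assay on uninfected RD cells and EC50 from the EV71 CPE-reduction assay, both medians of three dose-response curves run in parallel.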
A short description of data set [5]: Selectivity index, ratio of CC50 for human RD cells assessed as change in cell morphology to EC50 for Enterovirus 71. It counts as toxicity. Particulars: read-out: Ratio CC50/EC50. In a few lines:
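SI is CC50/EC50. CC50 is from microscopically detected morphology change in uninfected RD cells and EC50 from the EV71 CPE-reduction assay in RD cells.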

In the next data set the test system is Coxsackievirus B3. Put plainly: Antiviral activity against Coxsackievirus B3 after 2 to 3 days by cell based MTS assay. It is filed as functional. Particulars: Enterovirus B.
The target of data set [6] is Serine/threonine-protein kinase pim-1 (Homo sapiens) (UniProt P11309). The data set can be described thus: Inhibition of recombinant human N-terminal GST-tagged pim1 expressed in baculovirus infected sf9 cells assessed as residual activity using KRRRLASLR as substrate at 100 uM by ADP-Glo bioluminescence assay relative to control relative to control. The gist of the method: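 Kinase reactions followed manufacturer's instructions with 10-50 ng enzyme, in 10 µL for 10 min at 30 °C; NP-40 or BSA added for some kinases. Compound at 100 µM. Residual activity is the mean of two independent replicates.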

The subject of data set [7] is Cystic fibrosis transmembrane conductance regulator (Homo sapiens), P13569 [F508del]. The data set can be described thus: Corrector activity at CFTR F508 deletion mutant (unknown origin) expressed in HEK293 cells assessed as increase in steady-state level of F508 deletion mutant at plasma membrane at 10 uM preincubated for 24 hrs followed by compound washout by pHTomato dye based fluorescence imaging method. It counts as cell-based. The gist of the method: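 HEK293 cells were transiently transfected (Lipofectamine 2000) with F508del-CFTR-pHTomato plus co-expressed soluble eGFP, then kept 24 h at 37 °C. Next, 24 h at 30 °C with 10 μM drug. Imaging in pH 7.4 HEPES buffer, then extracellular pH shifted to ~6.5 (MES) and ~8.8 (Tris). The eGFP-normalized fluorescence rise (ΔF) estimates membrane CFTR.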

Molecules are shown by their SMILES. Calls of active or inactive are those of the source. The calls are words filed in the database; no cut-off is given here.

Cystic fibrosis transmembrane conductance regulator (Homo sapiens), P13569 [F508del], sequence (P13569 as listed by the source): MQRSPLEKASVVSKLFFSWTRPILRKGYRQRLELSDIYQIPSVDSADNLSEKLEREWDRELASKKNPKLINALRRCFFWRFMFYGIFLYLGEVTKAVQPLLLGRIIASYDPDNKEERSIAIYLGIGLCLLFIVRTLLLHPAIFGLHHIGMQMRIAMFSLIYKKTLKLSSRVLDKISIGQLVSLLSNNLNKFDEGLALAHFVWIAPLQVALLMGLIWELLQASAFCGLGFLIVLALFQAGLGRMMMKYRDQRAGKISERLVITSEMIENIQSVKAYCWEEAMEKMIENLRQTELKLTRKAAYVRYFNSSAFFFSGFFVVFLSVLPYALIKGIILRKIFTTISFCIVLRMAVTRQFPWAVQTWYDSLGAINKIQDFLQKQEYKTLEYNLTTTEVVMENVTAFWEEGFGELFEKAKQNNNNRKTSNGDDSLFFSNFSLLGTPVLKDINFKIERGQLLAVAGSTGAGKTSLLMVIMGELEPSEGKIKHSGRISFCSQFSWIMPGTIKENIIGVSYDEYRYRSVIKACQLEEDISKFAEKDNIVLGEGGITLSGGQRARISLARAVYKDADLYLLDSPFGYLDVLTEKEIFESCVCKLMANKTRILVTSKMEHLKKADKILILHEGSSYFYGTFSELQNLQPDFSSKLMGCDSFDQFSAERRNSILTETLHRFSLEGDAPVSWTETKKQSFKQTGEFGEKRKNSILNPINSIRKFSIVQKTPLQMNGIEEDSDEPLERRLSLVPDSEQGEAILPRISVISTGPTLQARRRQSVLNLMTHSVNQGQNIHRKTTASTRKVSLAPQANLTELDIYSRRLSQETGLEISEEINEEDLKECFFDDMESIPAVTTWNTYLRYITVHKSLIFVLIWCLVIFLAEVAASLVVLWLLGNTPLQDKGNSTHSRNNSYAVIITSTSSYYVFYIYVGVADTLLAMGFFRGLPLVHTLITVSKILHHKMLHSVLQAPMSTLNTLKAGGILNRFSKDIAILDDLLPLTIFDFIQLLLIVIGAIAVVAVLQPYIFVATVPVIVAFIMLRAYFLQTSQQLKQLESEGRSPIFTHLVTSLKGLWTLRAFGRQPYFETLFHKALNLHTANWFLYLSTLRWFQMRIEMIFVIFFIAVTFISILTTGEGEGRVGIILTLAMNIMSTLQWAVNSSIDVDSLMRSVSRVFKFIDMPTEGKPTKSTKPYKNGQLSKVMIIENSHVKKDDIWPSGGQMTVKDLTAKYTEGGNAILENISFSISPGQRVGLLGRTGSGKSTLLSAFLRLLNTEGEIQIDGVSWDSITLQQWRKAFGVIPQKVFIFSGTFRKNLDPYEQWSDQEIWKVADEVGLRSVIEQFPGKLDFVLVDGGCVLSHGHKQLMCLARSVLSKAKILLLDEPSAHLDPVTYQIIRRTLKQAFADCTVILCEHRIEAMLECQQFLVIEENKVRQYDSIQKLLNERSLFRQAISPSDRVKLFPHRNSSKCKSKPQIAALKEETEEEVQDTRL
Serine/threonine-protein kinase pim-1 (Homo sapiens), sequence (P11309 whole entry, looked up): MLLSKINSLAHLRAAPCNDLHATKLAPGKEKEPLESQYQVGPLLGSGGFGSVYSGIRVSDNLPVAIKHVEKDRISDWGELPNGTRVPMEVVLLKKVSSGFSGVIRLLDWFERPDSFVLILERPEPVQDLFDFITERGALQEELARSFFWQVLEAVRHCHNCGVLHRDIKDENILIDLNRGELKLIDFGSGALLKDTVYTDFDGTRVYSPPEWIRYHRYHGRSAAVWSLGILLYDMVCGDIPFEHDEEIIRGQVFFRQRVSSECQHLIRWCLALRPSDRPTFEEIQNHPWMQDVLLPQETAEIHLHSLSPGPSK

Usually EC50 stands for the concentration needed to bring the measured effect to its halfway point. Low readings indicate higher potency in that assay, high ones lower potency in that assay. The IC50 is the concentration at which inhibition is half-maximal. With `CC(=O)c1cccc(Nc2nc(-c3sc(NC(=O)OC(C)(C)C)nc3C)cs2)c1`, the EC50 with Enterovirus A71 [1] came to 3.58 µM; with Poliovirus 1, 13.3 µM; in the data set on Enterovirus A71 [2], 0.97 µM; with Coxsackievirus B3, 2.74 µM. For the same molecule, in data set [3], the IC50 worked out at 4.67 µM. The selectivity ratio in data set [4] was 29.7; in [5] it was 71.1. In addition, the Activity in data set [6] is 70%. Also, the outcome in data set [7] was Active.
